# The list is not random: actives were taken first. Their share in the collection is about 9.3%.
# hDAT+cocaine: changed hDAT dopamine uptake under cocaine IC80, either direction, primary screen, cocaine antagonist project, cell-based, LLC-PK1 hDAT, [14C]-dopamine uptake, MLSMR; AID 449768, 2010; B-score at 10 µM; Sodium-dependent dopamine transporter (Homo sapiens), Q01959; hit rate 1.3% among 110,000; LLC-PK1 hDAT cells, [14C]-dopamine uptake with cocaine IC80; actives deviate in either direction;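 active means Z score or B-score, a plate-position-corrected score, falls beyond the plate's 99.7% confidence bounds, in either direction; inactive means both scores lie inside the 99.7% bounds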;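 further: scored against the spread of the other compound wells on the same plate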
# PostGolgi yeast: phenotypic screen on post-Golgi transport, primary screen; post-Golgi transport phenotypic cell assay; inhibition, % at 10 µM; hit rate 0.9% among 98,000; AID 739, 2007;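 further: yeast cells grown in 1536-well plates; yeast grown about 18 h at 30C before absorbance read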
# PostGolgi ctrl: growth inhibition of yeast control strain, primary screen, counter-screen for post-Golgi transport modulator project. efflux-deficient yeast background strain, growth absorbance A615, 16 h. inhibition, % at 10 µM. hit rate 5% among 98,000
# E coli WT exp: growth inhibitors of wild-type E. coli, primary screen, strain BW25113, expanded library, OD600. OD600 absorbance. growth inhibition, % at 100 µM. hit rate 0.15% among 98,000;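 active means growth inhibition above about 50% at one test dose, limit read from the data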;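 further: growth measured after 20 h incubation at 37 °C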
# D1 mod: D1 CRE-luciferase signal change, two-sided – cell-based, HEK293 D1, dopamine EC30, D1 allosteric modulator project, primary screen; hit rate 5.9% among 58,000; dopamine EC30 potentiation; actives deviate in either direction; B-score at 10 µM; D(1A) dopamine receptor (Homo sapiens), P21728; AID 641, 2007;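 active means luminescence count or its row- and column-corrected plate score outside the 99.7% band of the plate's sample wells, on either side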
# Target sequence (P21728 whole entry, looked up): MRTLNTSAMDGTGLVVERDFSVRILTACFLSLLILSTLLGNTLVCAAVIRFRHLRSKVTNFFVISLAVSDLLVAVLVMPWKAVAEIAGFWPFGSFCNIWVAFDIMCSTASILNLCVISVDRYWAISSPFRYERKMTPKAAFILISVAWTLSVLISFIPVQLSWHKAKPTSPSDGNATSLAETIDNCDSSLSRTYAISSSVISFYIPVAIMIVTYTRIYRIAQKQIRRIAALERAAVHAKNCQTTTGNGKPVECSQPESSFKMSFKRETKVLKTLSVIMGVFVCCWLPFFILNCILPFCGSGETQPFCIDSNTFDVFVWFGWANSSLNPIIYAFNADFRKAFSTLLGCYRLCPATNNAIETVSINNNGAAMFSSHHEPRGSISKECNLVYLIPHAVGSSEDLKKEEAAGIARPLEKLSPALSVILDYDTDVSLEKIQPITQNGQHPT
# Ecoli tolC: growth inhibitors of E. coli tolC mutant, primary screen, strain BW25113 ΔtolC::kan, 384-well | OD615 | growth inhibition, % at 10 µM (by protocol) | hit rate 2.2% among 65,000;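 active means growth inhibition at or above a cutoff equal to the mean over every tested compound plus 3 SD, cut at about 60% in these data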;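 further: growth measured after 20 h incubation at 37 °C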
#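 Assay system: tolC-deleted E. coli BW25113. Medium: kanamycin-containing LB broth (50 µg/mL). Dosing: 10 µM final, single dose. Timing: bacterial growth with compound for 20 h at 37 °C. Detection: A615 absorbance measurement. Read-out basis: growth inhibition in percent.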
# * = called active by the depositor; x = no result given. Unless noted, no stated cut-off is given here; in the data, active means inhibition above about 30%; inactive means the rest.
SMILES,hDAT+cocaine,PostGolgi yeast,PostGolgi ctrl,E coli WT exp,D1 mod,Ecoli tolC
O=C(/C=C/c1ccccc1Cl)c1cccnc1,0.92,-12,10,5,x,x
COC(=O)C1=C(C)N=c2s/c(=C3\C(=O)Nc4ccccc43)c(=O)n2C1c1ccccc1 (stereo not drawn),x,-1,39*,-23,1.3,16
O=C(NC1CCS(=O)(=O)C1)C12CC3CC(CC(C3)C1)C2 (stereo not drawn),0.055,13,2,0,x,-29
CCSC1=NC2(CCCCC2)Nc2sc3c(c21)CCCC3,0.24,11,17,8,x,x
O=C(c1ccco1)N1N=C(c2cccs2)CC1c1ccc(F)cc1 (stereo not drawn),0.91,14,35*,-1,x,x
O=c1cc(Cl)c(-c2ccccc2)n[nH]1,-2,0,4,14,x,x
COc1ccc(S(=O)(=O)Nc2cc(C)on2)cc1OC,0.042,x,x,x,-2.8*,-16
O=C(CC(C(=O)N1CCc2ccccc21)n1ccnc1)NCc1cccnc1 (stereo not drawn),-0.24,33*,6,5,0.71,-9
Cc1cc(C)cc(-n2ccnc2SCC(=O)Nc2ccc3c(c2)OCCO3)c1,0.76,-8,3,-12,1.1,77*
CCCn1c(SCC(=O)NCCc2ccccc2)nnc1-c1ccco1,-0.48,x,x,x,x,x
O=C(O)CCC(=O)N1CCc2cc(S(=O)(=O)N3CCC(Cc4ccccc4)CC3)ccc21,-0.38,5,x,-12,x,100*
Cc1ccc(S(=O)(=O)Nc2cc(C(=O)Nc3cc(C)cc(C)c3)ccc2Cl)cc1,-0.43,-1,37*,-3,x,x
CCCn1c(SCC(=O)Nc2ccccc2Oc2ccccc2)n[nH]c1=O,-0.76,-8,0,4,x,x
CN(C)CC(=O)Nc1cc(C(F)(F)F)ccc1Cl,-0.46,38*,8,-5,-0.6,-13
Cc1ccc(C)c(N2CCN(C(=O)COc3cc(=O)n(C)c4ccccc34)CC2)c1,0.6,2,38*,0,-0.031,12
Cc1cc(N2CCN(c3nc4ccccc4s3)CC2)n2ncnc2n1,0.57,0,6,0,-2.3,-9
O=C(OCC(=O)N1CCN(C(=O)c2ccco2)CC1)c1cc(-c2ccc(F)cc2)nc2ccccc12,-0.011,47*,73*,-6,x,11
CCCC(c1nnnn1Cc1ccc(OC)cc1)N1CCC(C(N)=O)CC1 (stereo not drawn),0.5,7,9,2,-0.99,-14
O=c1c2c(nc3n1CCCCC3)-c1ccccc1CC21CCCC1,0.92,5,46*,-6,-0.19,91*
CN=c1scc(C)n1/N=C/c1ccc2c(c1)OCO2,-0.77,-7,-5,5,-3.2*,5
CCn1cc(C(=O)NCc2cccs2)c(=O)c2ccc(C)nc21,2.9*,-2,12,-4,1.3,1
C=C1C(=O)[C@@]23[C@H](O)C[C@@H]4C(C)(C)CC[C@H](O)[C@]4(C)[C@@H]2C[C@H](O)[C@@H]1[C@H]3O,-4.8*,x,x,x,x,x
CC(C)CC(=O)NC(=S)Nc1ccc(NC(=O)c2cccs2)cc1,0.29,-6,0,-1,x,x
Cc1ccc(S(=O)(=O)N(Cc2cc3cc4c(cc3[nH]c2=O)OCCO4)CC2CCCO2)cc1 (stereo not drawn),-1.4,-10,-13,-7,0.93,-14
CCCCCCCCCOC(=O)C[n+]1csc(CCO)c1C,-1.2,14,64*,9,x,x
SMILES,hDAT+cocaine,PostGolgi yeast,PostGolgi ctrl,E coli WT exp,D1 mod,Ecoli tolC
O=C(COc1cccc(-n2cnnn2)c1)Nc1ccccc1,1.1,x,x,x,x,x
C1=C(CCNCC2CCCCC2)CCCC1,x,-5,15,13,x,x
Cc1ccc(NC(=O)Cn2c(=O)oc3cc(S(=O)(=O)N4CCC(C)CC4)ccc32)cc1C,1.6,-2,-4,-4,x,x
CCN(CC)CCCN(Cc1cc2cc3c(cc2[nH]c1=O)OCCO3)C(=O)Nc1ccc(F)cc1,-0.99,35*,1,2,-0.32,12
O=c1c(Cc2ccc(Cl)cc2)c(O)ccn1Cc1cccc(Cl)c1,0.29,0,24,-2,x,x
CCOC(=O)C1=C(C)NC(C)=C(C(=O)OCC)C1c1sccc1C,0.68,-7,38*,8,x,x
C=C1CCN([C@@H](Cc2ccccc2)C(=O)NCCCc2ccccc2)S(=O)(=O)c2ccccc21,1,x,x,x,x,x
Cc1cc(-c2ccco2)n(CC(=O)O)n1,-0.21,-4,1,1,-4.3*,-17
CC(=O)Nc1nc(CCC(C)C)cc2c1c(=O)oc1ccccc12,-1.6,-3,2,-7,x,2
COc1cc(OC)cc(C(=O)Nc2cccc(C(C)=O)c2)c1,0.84,-5,4,5,-0.83,4
CCOC(=O)c1cc(C#N)c(Oc2ccc(F)cc2)nc1-c1ccccc1,0.41,6,37*,-20,x,x
O=C(C1CCCN(S(=O)(=O)c2ccccc2)C1)N1CCCc2ccccc21 (stereo not drawn),0.63,-1,36*,-6,-0.00041,3
CCCOc1ccc(C(O)C(CN2CCOCC2)c2ccccc2)cc1 (stereo not drawn),-0.025,11,11,7,x,x
CCOc1ccc(CCn2c(-c3ccco3)nc3ccccc3c2=O)cc1OCC,-0.066,13,21,-9,x,x
COc1ccc(-n2nc([N+](=O)[O-])c(=NCCc3ccc(Cl)cc3)n2O)cc1,x,3,40*,-3,x,x
CCOC(=O)c1c(NC(C)=O)sc2c1CCCNC2=O,1.3,-4,-4,-11,2.4,10
CCCn1c(=S)[nH]c2cc(C(=O)N3CCCC(C(=O)OCC)C3)ccc2c1=O (stereo not drawn),1.6,0,9,-8,-1.6,16
O=C(NC(NC(=S)Nc1ccc(Cl)c(Cl)c1)C(Cl)(Cl)Cl)c1ccco1 (stereo not drawn),-3.8*,-2,8,30,x,x
COc1cc(CNC(=O)c2ccc3c(c2)S(=O)(=O)c2ccccc2C3=O)cc(OC)c1,0.22,x,x,x,x,x
Cc1cc(N2C(=O)C3CC=CC(C)C3C2=O)no1 (stereo not drawn),-9.4*,x,x,x,x,x
COc1cccc(-c2csc(N3CCN(C(=O)NC45CC6CC(CC(C6)C4)C5)CC3)n2)c1,0.93,x,x,x,x,x
Cc1ccc(C(=O)O)cc1NC(=S)NC(=O)C(c1ccccc1)c1ccccc1,1.4,-1,4,6,x,x
Cc1cc(C)c2c3c(sc2n1)C(c1cccc(F)c1)C(C#N)=C(N)O3 (stereo not drawn),0.77,19,74*,-2,x,x

# Source: PubChem (several laboratories)
